From ChEMBL document CHEMBL1154944, “Azole-based inhibitors of AKT/PKB for the treatment of cancer” (Bioorg Med Chem Lett, 2010) come the findings set out here.

Each structure is given as a SMILES string. Bounds are passed on as bounds.

T1 sequence (P31749 whole entry): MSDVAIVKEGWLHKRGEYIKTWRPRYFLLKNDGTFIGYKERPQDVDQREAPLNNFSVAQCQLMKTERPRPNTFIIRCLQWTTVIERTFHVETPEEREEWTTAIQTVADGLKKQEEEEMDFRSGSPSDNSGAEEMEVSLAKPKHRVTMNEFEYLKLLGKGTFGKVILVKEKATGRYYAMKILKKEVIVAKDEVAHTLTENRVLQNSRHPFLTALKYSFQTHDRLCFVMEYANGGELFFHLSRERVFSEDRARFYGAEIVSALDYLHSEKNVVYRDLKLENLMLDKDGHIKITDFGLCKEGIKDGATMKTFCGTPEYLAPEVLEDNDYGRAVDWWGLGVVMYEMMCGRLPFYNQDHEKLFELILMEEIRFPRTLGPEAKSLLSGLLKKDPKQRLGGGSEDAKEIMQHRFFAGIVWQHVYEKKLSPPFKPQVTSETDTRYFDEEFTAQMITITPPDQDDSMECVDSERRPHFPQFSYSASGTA

The first test addresses Cyclin-dependent kinase 2 (Homo sapiens, UniProt P24941). Nature of the test: Inhibition of CDK2.
By IC50 is commonly meant the concentration needed to halve the response being measured. As for `N[C@H](CNc1cnc(-c2ccc3cnccc3c2)s1)Cc1ccc(C(F)(F)F)cc1`, the concentration for half-maximal inhibition (IC50) is 1070 nM.
On the same count and under the same terms, for `N[C@H](CNc1ncc(-c2ccc3cn[nH]c3c2)s1)Cc1ccc(C(F)(F)F)cc1` the value was over 1000 nM; for `Cn1c(=O)[nH]c2ccc(-c3cnc(NC[C@@H](N)Cc4ccc(C(F)(F)F)cc4)s3)cc21`, 276 nM.
The same measure, in the same setting: the same measure for `Cn1nc(N)c2ccc(-c3cnc(NC[C@@H](N)Cc4ccc(C(F)(F)F)cc4)s3)cc21`: over 2000 nM; for `N[C@H](CNc1ncc(-c2ccc3c(c2)CCC(=O)N3)s1)Cc1ccc(C(F)(F)F)cc1`: over 25000 nM.
The same measure, in the same setting: the same measure for `N[C@H](CNc1ncc(-c2ccc3cncnc3c2)s1)Cc1ccc(C(F)(F)F)cc1`: 136 nM; for `N[C@H](CNc1cc(-c2ccc3cnccc3c2)no1)Cc1ccc(C(F)(F)F)cc1`: 93 nM.
`N[C@H](CNc1ncc(-c2ccc3[nH]c(=O)sc3c2)s1)Cc1ccc(C(F)(F)F)cc1` gave an IC50 of 285 nM.
`N[C@H](CNc1ncc(-c2ccc3nnccc3c2)s1)Cc1ccc(C(F)(F)F)cc1` came in with an IC50 of over 2000 nM.

Another test has as its system U-87MG ATCC. Put plainly: Selectivity ratio of IC50 for AKT1 in human U87MG cells to IC50 for AKT1. In kind it is cell-based.
Take `N[C@H](CNc1ncc(-c2ccc3[nH]ncc3c2)s1)Cc1ccc(Cl)cc1`: the Ratio IC50 came to 86.
On the same count and under the same terms, for `N[C@H](CNc1ncc(-c2ccc3cncnc3c2)s1)Cc1ccc(C(F)(F)F)cc1` the value was 37.

Tested on in another test: not listed separately
Nature of the test: Inhibition of PKA.
With `N[C@H](CNc1ncc(-c2ccc3[nH]ncc3c2)s1)Cc1ccc(Cl)cc1`, 39.9 nM corresponded to half-maximal inhibition (IC50).
With `N[C@H](CNc1cnc(-c2ccc3cnccc3c2)s1)Cc1ccc(C(F)(F)F)cc1`, the IC50 came out at 187 nM.
On the same count and under the same terms, the same measure for `N[C@H](CNc1ncc(-c2ccc3cn[nH]c3c2)s1)Cc1ccc(C(F)(F)F)cc1`: 334 nM.
The molecule `Cn1c(=O)[nH]c2ccc(-c3cnc(NC[C@@H](N)Cc4ccc(C(F)(F)F)cc4)s3)cc21` had an IC50 of 179 nM.
Molecule `Cn1nc(N)c2ccc(-c3cnc(NC[C@@H](N)Cc4ccc(C(F)(F)F)cc4)s3)cc21` came in with a half-maximal inhibitory concentration (IC50) of 119 nM.
Molecule `N[C@H](CNc1ncc(-c2ccc3c(c2)CCC(=O)N3)s1)Cc1ccc(C(F)(F)F)cc1` registered an IC50 of 2400 nM.
The same measure, in the same setting: for `N[C@H](CNc1nnc(-c2ccc3cnccc3c2)s1)Cc1ccc(C(F)(F)F)cc1` the value was 7.6 nM.
On the same count and under the same terms, the same measure for `N[C@H](CNc1ncc(-c2ccc3cncnc3c2)s1)Cc1ccc(C(F)(F)F)cc1`: 126 nM; for `N[C@H](CNc1cc(-c2ccc3cnccc3c2)no1)Cc1ccc(C(F)(F)F)cc1`: 40 nM.
`Cn1ncc2ccc(-c3cnc(NC[C@@H](N)Cc4ccc(C(F)(F)F)cc4)s3)cc21` gave an IC50 of 230 nM.
In turn, `N[C@H](CNc1ncc(-c2ccc3[nH]c(=O)sc3c2)s1)Cc1ccc(C(F)(F)F)cc1` had an IC50 of 143 nM.
Same read-out and setting: for `N[C@H](CNc1ncc(-c2ccc3nnccc3c2)s1)Cc1ccc(C(F)(F)F)cc1` the value was 489 nM.

The target of a further test is T1, RAC-alpha serine/threonine-protein kinase (Homo sapiens, UniProt P31749). Put plainly: Inhibition of human AKT1 in human U87MG cells assessed as PRAS40 phosphorylation after 1 hr by ELISA. Format: cell-based, U-87MG ATCC. In short, it runs like this:
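U-87 MG cells in 5% FBS incubated with inhibitor in threefold serial dilutions for 1 h at 37 °C, then lysed. Phospho-PRAS40 (Thr246) quantified by ELISA and normalized to total PRAS40. Mean ± SD where three or more measurements.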
With `N[C@H](CNc1ncc(-c2ccc3[nH]ncc3c2)s1)Cc1ccc(Cl)cc1`, the IC50 stood at 730 nM.
`Cn1c(=O)[nH]c2ccc(-c3cnc(NC[C@@H](N)Cc4ccc(C(F)(F)F)cc4)s3)cc21`: the half-inhibitory concentration (IC50) stood at 630 nM.
On to `N[C@H](CNc1ncc(-c2ccc3cncnc3c2)s1)Cc1ccc(C(F)(F)F)cc1`, for which the IC50 turned out to be 1300 nM.
`N[C@H](CNc1ncc(-c2ccc3[nH]c(=O)sc3c2)s1)Cc1ccc(C(F)(F)F)cc1`: the IC50 came to 920 nM.

For another test, the target named is T1, RAC-alpha serine/threonine-protein kinase. Put plainly: Inhibition of AKT1 after 10 mins by [gamma33]ATP assay.
`N[C@H](CNc1ncc(-c2ccc3[nH]ncc3c2)s1)Cc1ccc(Cl)cc1` registered an IC50 of 8.5 nM.
In turn, `N[C@H](CNc1cnc(-c2ccc3cnccc3c2)s1)Cc1ccc(C(F)(F)F)cc1` gave an IC50 of 404 nM.
In the case of `N[C@H](CNc1ncc(-c2ccc3cn[nH]c3c2)s1)Cc1ccc(C(F)(F)F)cc1`, half-maximal inhibition (IC50) was put at 613 nM.
Same read-out and setting: the same measure for `Cn1c(=O)[nH]c2ccc(-c3cnc(NC[C@@H](N)Cc4ccc(C(F)(F)F)cc4)s3)cc21`: 15.4 nM; for `Cn1nc(N)c2ccc(-c3cnc(NC[C@@H](N)Cc4ccc(C(F)(F)F)cc4)s3)cc21`: 2410 nM; for `N[C@H](CNc1ncc(-c2ccc3c(c2)CCC(=O)N3)s1)Cc1ccc(C(F)(F)F)cc1`: 3320 nM.
Molecule `N[C@H](CNc1nnc(-c2ccc3cnccc3c2)s1)Cc1ccc(C(F)(F)F)cc1` came in with an IC50 of 3.2 nM.
On the same count and under the same terms, for `N[C@H](CNc1ncc(-c2ccc3cncnc3c2)s1)Cc1ccc(C(F)(F)F)cc1` the value was 35 nM.
Consider `N[C@H](CNc1cc(-c2ccc3cnccc3c2)no1)Cc1ccc(C(F)(F)F)cc1`, for which the half-maximal inhibitory concentration (IC50) stood at 17 nM.
`Cn1ncc2ccc(-c3cnc(NC[C@@H](N)Cc4ccc(C(F)(F)F)cc4)s3)cc21`: inhibition was half-maximal at 895 nM (IC50).
Still for that read-out and setting: for `N[C@H](CNc1ncc(-c2ccc3[nH]c(=O)sc3c2)s1)Cc1ccc(C(F)(F)F)cc1` the value was 27 nM; for `N[C@H](CNc1ncc(-c2ccc3nnccc3c2)s1)Cc1ccc(C(F)(F)F)cc1`, 141 nM.
